Test results taken from ChEMBL document CHEMBL1770134, “Synthesis and in vitro activity of novel 1,2,4-triazolo[4,3-a]pyrimidine oxazolidinone antibacterial agents” (Bioorg Med Chem Lett, 2011).
≈ marks a conversion by molar mass, not a printed value.

Test system: Enterococcus faecalis
Assay: Ratio of MIC for Linezolid to compound for Enterococcus faecalis ATCC 29212
Assay type: functional

| Compound | Ratio |
| --- | --- |
| CC(=S)NC[C@H]1CN(c2ccc(-c3nnc4ncccn34)cc2)C(=O)O1 | 2 |

Test system: Staphylococcus epidermidis
Assay: Antibacterial activity Staphylococcus epidermidis ATCC 12228
Assay type: functional

| Compound | MIC [µg/mL] |
| --- | --- |
| CC(=O)NC[C@H]1CN(c2ccc(-c3nnc4ncccn34)cc2)C(=O)O1 | 8 (≈ 22.7 µM) |
| CCC(=O)NC[C@H]1CN(c2ccc(-c3nnc4ncccn34)cc2)C(=O)O1 | 16 (≈ 43.7 µM) |
| CCCC(=O)NC[C@H]1CN(c2ccc(-c3nnc4ncccn34)cc2)C(=O)O1 | 16 (≈ 42.1 µM) |
| CCCCC(=O)NC[C@H]1CN(c2ccc(-c3nnc4ncccn34)cc2)C(=O)O1 | 16 (≈ 40.6 µM) |
| CC(C)CC(=O)NC[C@H]1CN(c2ccc(-c3nnc4ncccn34)cc2)C(=O)O1 | 16 (≈ 40.6 µM) |
| CC(C)C(=O)NC[C@H]1CN(c2ccc(-c3nnc4ncccn34)cc2)C(=O)O1 | > 16 |
| O=C(CCl)NC[C@H]1CN(c2ccc(-c3nnc4ncccn34)cc2)C(=O)O1 | 4 (≈ 10.3 µM) |
| O=C(NC[C@H]1CN(c2ccc(-c3nnc4ncccn34)cc2)C(=O)O1)C(Cl)Cl | 4 (≈ 9.5 µM) |
| O=C(NC[C@H]1CN(c2ccc(-c3nnc4ncccn34)cc2)C(=O)O1)C1CC1 | 8 (≈ 21.1 µM) |
| O=C(NC[C@H]1CN(c2ccc(-c3nnc4ncccn34)cc2)C(=O)O1)C1CCC1 | 16 (≈ 40.8 µM) |
| CC(=S)NC[C@H]1CN(c2ccc(-c3nnc4ncccn34)cc2)C(=O)O1 | 0.5 (≈ 1.36 µM) |

Test system: Liver
Assay: Metabolic stability in human liver microsomes assessed per gram of liver
Assay type: ADME, Microsome

| Compound | Stability [mL/min/g] |
| --- | --- |
| CC(=S)NC[C@H]1CN(c2ccc(-c3nnc4ncccn34)cc2)C(=O)O1 | 0.3 |

Test system: Staphylococcus aureus
Assay: Antibacterial activity against Staphylococcus aureus ATCC 25923
Assay type: functional

| Compound | MIC [µg/mL] |
| --- | --- |
| CC(=O)NC[C@H]1CN(c2ccc(-c3nnc4ncccn34)cc2)C(=O)O1 | 16 (≈ 45.4 µM) |
| CCC(=O)NC[C@H]1CN(c2ccc(-c3nnc4ncccn34)cc2)C(=O)O1 | 16 (≈ 43.7 µM) |
| CCCC(=O)NC[C@H]1CN(c2ccc(-c3nnc4ncccn34)cc2)C(=O)O1 | > 16 |
| CCCCC(=O)NC[C@H]1CN(c2ccc(-c3nnc4ncccn34)cc2)C(=O)O1 | > 16 |
| CC(C)CC(=O)NC[C@H]1CN(c2ccc(-c3nnc4ncccn34)cc2)C(=O)O1 | > 16 |
| CC(C)C(=O)NC[C@H]1CN(c2ccc(-c3nnc4ncccn34)cc2)C(=O)O1 | > 16 |
| O=C(CCl)NC[C@H]1CN(c2ccc(-c3nnc4ncccn34)cc2)C(=O)O1 | 4 (≈ 10.3 µM) |
| O=C(NC[C@H]1CN(c2ccc(-c3nnc4ncccn34)cc2)C(=O)O1)C(Cl)Cl | 4 (≈ 9.5 µM) |
| O=C(NC[C@H]1CN(c2ccc(-c3nnc4ncccn34)cc2)C(=O)O1)C1CC1 | 16 (≈ 42.3 µM) |
| O=C(NC[C@H]1CN(c2ccc(-c3nnc4ncccn34)cc2)C(=O)O1)C1CCC1 | > 16 |
| CC(=S)NC[C@H]1CN(c2ccc(-c3nnc4ncccn34)cc2)C(=O)O1 | 1 (≈ 2.71 µM) |

Target: CYP2C9 (Homo sapiens, UniProt P11712)
Assay: Inhibition of CYP2C9 at 10 uM
Assay type: ADME
How it was run: (§1)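 Recombinant CYP isoforms each incubated with its own fluorogenic substrate, which is turned into a fluorescent product; fluorescence read on a plate reader. Inhibition taken as concentration-dependent reduction of that fluorescence, with standard inhibitors, buffers and stop reagents from a commercial kit.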

Sequence of CYP2C9 (P11712 whole entry): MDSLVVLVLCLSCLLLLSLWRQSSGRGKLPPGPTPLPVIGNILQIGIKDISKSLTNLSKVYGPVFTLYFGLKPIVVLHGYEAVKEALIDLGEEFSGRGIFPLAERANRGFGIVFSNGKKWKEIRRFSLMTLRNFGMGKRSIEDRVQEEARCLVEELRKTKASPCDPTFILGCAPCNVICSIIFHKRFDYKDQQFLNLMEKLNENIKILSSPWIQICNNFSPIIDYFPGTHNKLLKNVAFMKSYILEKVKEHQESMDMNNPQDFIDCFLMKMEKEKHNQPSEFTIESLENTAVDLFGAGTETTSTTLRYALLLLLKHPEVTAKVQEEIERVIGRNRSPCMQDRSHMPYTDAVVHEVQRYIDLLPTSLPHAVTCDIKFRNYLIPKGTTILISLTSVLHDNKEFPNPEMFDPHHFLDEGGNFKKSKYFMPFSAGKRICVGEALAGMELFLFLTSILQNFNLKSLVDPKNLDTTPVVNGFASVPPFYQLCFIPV

| Compound | inhibition at 10 µM [%] |
| --- | --- |
| CC(=S)NC[C@H]1CN(c2ccc(-c3nnc4ncccn34)cc2)C(=O)O1 | 15 |

Target: CYP3A4 (Homo sapiens, UniProt P08684)
Assay: Inhibition of CYP3A4 at 10 uM
Assay type: ADME
How it was run: as §1

Sequence of CYP3A4 (P08684 whole entry): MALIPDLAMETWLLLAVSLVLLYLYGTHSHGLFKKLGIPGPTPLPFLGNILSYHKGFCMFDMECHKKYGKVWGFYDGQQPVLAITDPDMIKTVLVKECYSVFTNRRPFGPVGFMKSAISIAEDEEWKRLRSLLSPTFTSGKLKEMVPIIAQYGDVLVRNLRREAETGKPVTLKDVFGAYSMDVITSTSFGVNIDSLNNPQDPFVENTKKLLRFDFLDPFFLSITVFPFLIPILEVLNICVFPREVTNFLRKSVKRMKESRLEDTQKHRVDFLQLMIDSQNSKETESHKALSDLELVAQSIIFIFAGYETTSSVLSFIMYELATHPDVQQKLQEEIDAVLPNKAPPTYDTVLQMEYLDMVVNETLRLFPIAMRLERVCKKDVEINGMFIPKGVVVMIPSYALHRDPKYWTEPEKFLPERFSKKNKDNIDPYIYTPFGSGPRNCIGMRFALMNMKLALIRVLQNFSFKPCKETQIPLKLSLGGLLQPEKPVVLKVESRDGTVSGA

| Compound | inhibition at 10 µM [%] |
| --- | --- |
| CC(=S)NC[C@H]1CN(c2ccc(-c3nnc4ncccn34)cc2)C(=O)O1 | 28 |

Target: T1, CYP1A2 (Homo sapiens, UniProt P05177)
T1 sequence (P05177 whole entry): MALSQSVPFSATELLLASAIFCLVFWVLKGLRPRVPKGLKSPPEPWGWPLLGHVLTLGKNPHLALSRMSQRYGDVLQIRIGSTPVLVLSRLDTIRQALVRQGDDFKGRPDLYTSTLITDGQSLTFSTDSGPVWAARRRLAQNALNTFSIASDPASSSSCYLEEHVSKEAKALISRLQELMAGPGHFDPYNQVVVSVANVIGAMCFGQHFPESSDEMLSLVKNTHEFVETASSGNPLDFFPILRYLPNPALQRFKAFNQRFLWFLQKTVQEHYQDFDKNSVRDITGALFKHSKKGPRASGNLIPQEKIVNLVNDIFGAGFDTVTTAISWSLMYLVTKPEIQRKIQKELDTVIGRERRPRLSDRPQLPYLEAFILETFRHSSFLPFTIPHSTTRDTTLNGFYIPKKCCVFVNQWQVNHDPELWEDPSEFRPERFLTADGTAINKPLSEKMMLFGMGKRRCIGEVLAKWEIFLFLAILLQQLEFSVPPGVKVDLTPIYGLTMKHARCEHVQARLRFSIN
Assay: Inhibition of CYP1A2 at 10 uM
Assay type: ADME
How it was run: as §1

| Compound | inhibition at 10 µM [%] |
| --- | --- |
| CC(=S)NC[C@H]1CN(c2ccc(-c3nnc4ncccn34)cc2)C(=O)O1 | 0 |

Test system: Staphylococcus aureus
Assay: Ratio of MIC for Linezolid to compound for Staphylococcus aureus ATCC 25923
Assay type: functional

| Compound | Ratio |
| --- | --- |
| CC(=S)NC[C@H]1CN(c2ccc(-c3nnc4ncccn34)cc2)C(=O)O1 | 2 |

Test system: Staphylococcus epidermidis
Assay: Ratio of MIC for Linezolid to compound for Staphylococcus epidermidis ATCC 12228
Assay type: functional

| Compound | Ratio |
| --- | --- |
| CC(=S)NC[C@H]1CN(c2ccc(-c3nnc4ncccn34)cc2)C(=O)O1 | 2 |

Test system: Enterococcus faecalis
Assay: Antibacterial activity against Enterococcus faecalis ATCC 29212
Assay type: functional

| Compound | MIC [µg/mL] |
| --- | --- |
| CC(=O)NC[C@H]1CN(c2ccc(-c3nnc4ncccn34)cc2)C(=O)O1 | 16 (≈ 45.4 µM) |
| CCC(=O)NC[C@H]1CN(c2ccc(-c3nnc4ncccn34)cc2)C(=O)O1 | 16 (≈ 43.7 µM) |
| CCCC(=O)NC[C@H]1CN(c2ccc(-c3nnc4ncccn34)cc2)C(=O)O1 | > 16 |
| CCCCC(=O)NC[C@H]1CN(c2ccc(-c3nnc4ncccn34)cc2)C(=O)O1 | > 16 |
| CC(C)CC(=O)NC[C@H]1CN(c2ccc(-c3nnc4ncccn34)cc2)C(=O)O1 | > 16 |
| CC(C)C(=O)NC[C@H]1CN(c2ccc(-c3nnc4ncccn34)cc2)C(=O)O1 | > 16 |
| O=C(CCl)NC[C@H]1CN(c2ccc(-c3nnc4ncccn34)cc2)C(=O)O1 | 16 (≈ 41.4 µM) |
| O=C(NC[C@H]1CN(c2ccc(-c3nnc4ncccn34)cc2)C(=O)O1)C(Cl)Cl | 8 (≈ 19 µM) |
| O=C(NC[C@H]1CN(c2ccc(-c3nnc4ncccn34)cc2)C(=O)O1)C1CC1 | 16 (≈ 42.3 µM) |
| O=C(NC[C@H]1CN(c2ccc(-c3nnc4ncccn34)cc2)C(=O)O1)C1CCC1 | > 16 |
| CC(=S)NC[C@H]1CN(c2ccc(-c3nnc4ncccn34)cc2)C(=O)O1 | 1 (≈ 2.71 µM) |

Test system: Escherichia coli
Assay: Antibacterial activity against Escherichia coli ATCC 25922
Assay type: functional

| Compound | MIC [µg/mL] |
| --- | --- |
| CC(=O)NC[C@H]1CN(c2ccc(-c3nnc4ncccn34)cc2)C(=O)O1 | > 16 |
| CCC(=O)NC[C@H]1CN(c2ccc(-c3nnc4ncccn34)cc2)C(=O)O1 | > 16 |
| CCCC(=O)NC[C@H]1CN(c2ccc(-c3nnc4ncccn34)cc2)C(=O)O1 | > 16 |
| CCCCC(=O)NC[C@H]1CN(c2ccc(-c3nnc4ncccn34)cc2)C(=O)O1 | > 16 |
| CC(C)CC(=O)NC[C@H]1CN(c2ccc(-c3nnc4ncccn34)cc2)C(=O)O1 | > 16 |
| CC(C)C(=O)NC[C@H]1CN(c2ccc(-c3nnc4ncccn34)cc2)C(=O)O1 | > 16 |
| O=C(CCl)NC[C@H]1CN(c2ccc(-c3nnc4ncccn34)cc2)C(=O)O1 | > 16 |
| O=C(NC[C@H]1CN(c2ccc(-c3nnc4ncccn34)cc2)C(=O)O1)C(Cl)Cl | > 16 |
| O=C(NC[C@H]1CN(c2ccc(-c3nnc4ncccn34)cc2)C(=O)O1)C1CC1 | > 16 |
| O=C(NC[C@H]1CN(c2ccc(-c3nnc4ncccn34)cc2)C(=O)O1)C1CCC1 | > 16 |
| CC(=S)NC[C@H]1CN(c2ccc(-c3nnc4ncccn34)cc2)C(=O)O1 | > 16 |

Test system: Staphylococcus aureus
Assay: Antibacterial activity against methicillin-resistant Staphylococcus aureus ATCC 43300
Assay type: functional
How it was run: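 MIC determined following CLSI guideline M07-A8 (2009) for dilution susceptibility testing of aerobically growing bacteria.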

| Compound | MIC [µg/mL] |
| --- | --- |
| CC(=O)NC[C@H]1CN(c2ccc(-c3nnc4ncccn34)cc2)C(=O)O1 | 16 (≈ 45.4 µM) |
| CCC(=O)NC[C@H]1CN(c2ccc(-c3nnc4ncccn34)cc2)C(=O)O1 | 16 (≈ 43.7 µM) |
| CCCC(=O)NC[C@H]1CN(c2ccc(-c3nnc4ncccn34)cc2)C(=O)O1 | 16 (≈ 42.1 µM) |
| CCCCC(=O)NC[C@H]1CN(c2ccc(-c3nnc4ncccn34)cc2)C(=O)O1 | 16 (≈ 40.6 µM) |
| CC(C)CC(=O)NC[C@H]1CN(c2ccc(-c3nnc4ncccn34)cc2)C(=O)O1 | 16 (≈ 40.6 µM) |
| CC(C)C(=O)NC[C@H]1CN(c2ccc(-c3nnc4ncccn34)cc2)C(=O)O1 | 16 (≈ 42.1 µM) |
| O=C(CCl)NC[C@H]1CN(c2ccc(-c3nnc4ncccn34)cc2)C(=O)O1 | 4 (≈ 10.3 µM) |
| O=C(NC[C@H]1CN(c2ccc(-c3nnc4ncccn34)cc2)C(=O)O1)C(Cl)Cl | 8 (≈ 19 µM) |
| O=C(NC[C@H]1CN(c2ccc(-c3nnc4ncccn34)cc2)C(=O)O1)C1CC1 | 8 (≈ 21.1 µM) |
| O=C(NC[C@H]1CN(c2ccc(-c3nnc4ncccn34)cc2)C(=O)O1)C1CCC1 | 16 (≈ 40.8 µM) |
| CC(=S)NC[C@H]1CN(c2ccc(-c3nnc4ncccn34)cc2)C(=O)O1 | 0.5 (≈ 1.36 µM) |

Target: CYP2D6 (Homo sapiens, UniProt P10635)
Assay: Inhibition of CYP2D6 at 10 uM
Assay type: ADME
How it was run: as §1

Sequence of CYP2D6 (P10635 whole entry): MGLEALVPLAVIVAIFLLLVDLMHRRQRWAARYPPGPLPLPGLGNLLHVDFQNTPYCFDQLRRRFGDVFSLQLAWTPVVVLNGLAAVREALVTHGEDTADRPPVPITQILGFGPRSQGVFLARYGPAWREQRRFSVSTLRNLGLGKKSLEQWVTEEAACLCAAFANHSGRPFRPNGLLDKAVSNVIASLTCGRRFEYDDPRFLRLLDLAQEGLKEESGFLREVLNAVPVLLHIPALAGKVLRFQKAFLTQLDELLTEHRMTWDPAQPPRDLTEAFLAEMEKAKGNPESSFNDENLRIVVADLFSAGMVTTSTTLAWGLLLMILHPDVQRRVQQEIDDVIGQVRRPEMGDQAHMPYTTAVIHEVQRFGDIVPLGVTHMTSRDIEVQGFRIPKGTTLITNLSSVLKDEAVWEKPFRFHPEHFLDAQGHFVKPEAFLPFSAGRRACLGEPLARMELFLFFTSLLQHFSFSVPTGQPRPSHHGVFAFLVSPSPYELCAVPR

| Compound | inhibition at 10 µM [%] |
| --- | --- |
| CC(=S)NC[C@H]1CN(c2ccc(-c3nnc4ncccn34)cc2)C(=O)O1 | 13 |

Target: CYP2C19 (Homo sapiens, UniProt P33261)
Assay: Inhibition of CYP2C19 at 10 uM
Assay type: ADME
How it was run: as §1

Sequence of CYP2C19 (P33261 whole entry): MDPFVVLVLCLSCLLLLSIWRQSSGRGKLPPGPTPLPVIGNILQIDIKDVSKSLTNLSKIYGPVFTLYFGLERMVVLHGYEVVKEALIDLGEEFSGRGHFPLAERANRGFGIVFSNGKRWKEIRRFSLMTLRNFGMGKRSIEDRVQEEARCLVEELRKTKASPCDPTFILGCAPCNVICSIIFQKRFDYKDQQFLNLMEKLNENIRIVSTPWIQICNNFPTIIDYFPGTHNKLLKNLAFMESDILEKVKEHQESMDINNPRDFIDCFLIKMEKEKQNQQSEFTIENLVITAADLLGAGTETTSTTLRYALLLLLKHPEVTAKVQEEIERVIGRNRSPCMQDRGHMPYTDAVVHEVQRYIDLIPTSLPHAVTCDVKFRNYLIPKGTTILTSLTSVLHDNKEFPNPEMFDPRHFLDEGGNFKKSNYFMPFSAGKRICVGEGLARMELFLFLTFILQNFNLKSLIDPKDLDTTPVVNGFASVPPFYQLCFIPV

| Compound | inhibition at 10 µM [%] |
| --- | --- |
| CC(=S)NC[C@H]1CN(c2ccc(-c3nnc4ncccn34)cc2)C(=O)O1 | 30 |
